Measurements as given in the array DNA melting data of Ke et al. (doi:10.1101/2024.01.08.574731).

How the values were obtained:
[1] = folding enthalpy; higher = less favourable; fluorescence melt of hairpins on a sequencing array, two-state fit; details: sodium 0.088 M
How it was run: (§1)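 Folding enthalpy and melting temperature were estimated with bootstrapped two-state fits and combined across four replicates by inverse-variance weighting, with fitted temperatures raised by 9.35 °C to match UV melts. The data were Cy3 fluorescence of library hairpins, with annealed Cy3 and quencher oligos, on a sequenced MiSeq flow cell in 50 mM Na-HEPES pH 8.0, 25 mM NaCl, imaged in 2.5 °C steps up to 60 °C and normalised to pre-quench Cy3 and control constructs.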

[2] = melting temperature; fluorescence melt of hairpins on a sequencing array, two-state fit, raised by 9.35 °C to match UV melts; details: sodium 0.088 M
How it was run: as §1

Sequence | folding enthalpy [1] [kcal/mol] | Tm [2] [°C]
GTACGGACGAAAGTCTAC (((..(((....)))))) | -10.2 | 31
GTACGGCCGAAAGGCTAC (((..(((....)))))) | -7.78 | 28.7
GTACGGGGAAACCCATAC (((.(((....))).))) | -21.9 | 35
GTACGGGGAAACCTGTAC ((((.((....)).)))) | -35.9 | 49.7
GTACGGTCGAAAGACTAC (((..(((....)))))) | -10.6 | 26.8
GTACGTGGAAACACGTAC (((((((....))))))) | -46.8 | 63.8
GTACGTGGAAACATGTAC ((((.((....)).)))) | -34.1 | 47.5
GTACTACGAAAGTATAC (((.(((....)))))) | -15.3 | 27.9
GTACTCCCGAAAGGGTAC (((..(((....)))))) | -12.9 | 33.5
GTACTCCGAAAGGATAC (((.(((....)))))) | -21.6 | 36.9
GTACTCGAAAGAGACTAC ((((((....)))..))) | -14.5 | 33.6
GTACTCGAAAGAGCATAC ((((((....)))..))) | -10.9 | 23.5
GTACTCGAAAGAGCTTAC ((((((....)))..))) | -11.4 | 27.6
GTACTCGAAAGAGTATAC ((((((....)))..))) | -13.3 | 39.3
GTACTCGAAAGAGTGTAC ((((((....)))..))) | -12.6 | 35.9
GTACTCGAAAGAGTTAC ((((((....))).))) | -14.8 | 38.9
GTACTCGGAAACAAGTAC (((((.(....).))))) | -23.4 | 32.5
GTACTCGGAAACGAATAC (((.(((....))).))) | -17.8 | 33.5
GTACTGCGAAAGCATAC (((.(((....)))))) | -12 | 36.6
GTACTGGGAAACTGGTAC ((((..(....)..)))) | -24.5 | 36.5
GTACTGTCGAAAGACTAC (((..(((....)))))) | -10.3 | 26.4
GTACTTACGAAAGTATAC (((..(((....)))))) | -6.58 | 16.2
GTACTTGGAAACAAGTGC (.(((((....))))).) | -21.1 | 47.4

Sequence | folding enthalpy [1] [kcal/mol] | Tm [2] [°C]
GTACTTGGAAACGAGTAC (((((.(....).))))) | -33.6 | 44.2
GTAGACGAAAGTCCTTAC ((((((....)))..))) | -12.1 | 30.7
GTAGACGAAAGTCGTTAC ((((((....)))..))) | -11 | 34.6
GTAGACGAAAGTCTAC ((((((....)))))) | -35.9 | 62
GTAGACGCGAAAGCGTAC (((..(((....)))))) | -8.63 | 36.9
GTAGACGGAAACGTTTGC (.(.(((....))).).) | -16.7 | 29.6
GTAGAGCCGAAAGGCTAC (((..(((....)))))) | -10.5 | 34.6
GTAGAGGGAAACCTCTAC (((((((....))))))) | -54.2 | 55.8
GTAGATGAAAATCTAC ((((((....)))))) | -29.2 | 48.6
GTAGATGGAAACATCTAC (((((((....))))))) | -41.3 | 55.5
GTAGCAGGAAACCGCTAC (((((.(....).))))) | -32.4 | 48.5
GTAGCAGGAAACTGCCAC ((.((((....)))).)) | -14.3 | 36.7
GTAGCCCCGAAAGGGTAC (((..(((....)))))) | -13.1 | 39.1
GTAGCCCGAAAGGGGTAC (((.(((....))).))) | -32 | 68.5
GTAGCCCGAAAGGGTTAC (((.(((....))).))) | -25.4 | 60.2
GTAGCCGAAAGGCAATAC ((((((....)))..))) | -9.85 | 31.2
GTAGCCGAAAGGCCGTAC ((((((....)))..))) | -7.15 | 26.7
GTAGCCGAAAGGCGGTAC ((((((....)))..))) | -9.4 | 41.2
GTAGCGCGAAAGCGGTAC (((.(((....))).))) | -25.3 | 68.8
GTAGCGGGAAACCGCTGC (.(((((....))))).) | -17.3 | 59.7
GTAGCGGGAAACCGTTGC (.(.(((....))).).) | -19.2 | 35.3
GTAGCGGGAAACTGCTAC (((((.(....).))))) | -37.1 | 53.6
GTAGCGTCGAAAGACTAC (((..(((....)))))) | -9.24 | 24.7
